{"source": "ChEMBL document CHEMBL5149972", "about": "“Novel Antimalarial Tetrazoles and Amides Active against the Hemoglobin Degradation Pathway in Plasmodium falciparum” (J Med Chem, 2021)", "key": {"Plasmodium falciparum [1]": {"tested_on": "Plasmodium falciparum", "assay": "Antiplasmodial activity against asexual blood stage Plasmodium falciparum 3D7 infected in human RBC assessed as parasite growth inhibition incubated for 72 hrs by SYBR Green dye based fluorescence assay", "format": "functional, organism-based", "conditions": "Plasmodium falciparum, 3D7, Erythrocyte, 72 h", "how_it_was_run": "(§1)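 Blood-stage cultures at 2% hematocrit, human O+ RBCs, RPMI 1640 + 25 mM HEPES, 0.5% Albumax-I, 23 mM bicarbonate, 92 μM hypoxanthine. Start at 0.5% parasitemia; 72 h at 37°C, 5% CO₂; freeze-thaw, then SYBR Green in saponin/Triton lysis buffer, 4 h RT dark; fluorescence ex 485/em 535 nm. 10-point curves, technical duplicates or triplicates, final 0.5% DMSO; four-parameter fit gives EC₅₀; mean ± std dev of biological replicates.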"}, "Plasmodium falciparum [2]": {"tested_on": "Plasmodium falciparum", "assay": "Antiplasmodial activity against drug resistant Plasmodium falciparum Dd2 infected in human RBC assessed as parasite growth inhibition incubated for 72 hrs by SYBR Green dye based fluorescence assay", "format": "functional, organism-based", "conditions": "Plasmodium falciparum, Dd2, Erythrocyte, 72 h", "how_it_was_run": "as §1"}, "[3]": {"assay": "Kinetic solubility of compound in PBS at pH 2 by HPLC analysis", "format": "physicochemical", "conditions": "read-out: Kinetic_solubility"}, "[4]": {"assay": "Kinetic solubility of compound in PBS at pH 6.5 by HPLC analysis", "format": "physicochemical", "conditions": "read-out: Kinetic_solubility"}, "Plasmodium berghei": {"tested_on": "Plasmodium berghei", "assay": "Antiplasmodial activity against liver stage Plasmodium berghei ANKA expressing GFP-Luc-SMCO infected in human HepG2-A16-CD81EGFP cells assessed as reduction in liver-stage development of luciferase-expressing parasite by luciferase reporter gene based bioluminescence assay", "format": "functional, organism-based", "how_it_was_run": "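Pb-Luc (P. berghei ANKA-GFP-Luc-SMCON) sporozoites infect HepG2-A16-CD81EGFP cells in phenol red-free DMEM with 5% FBS, glutamine, penicillin/streptomycin; compounds scored for blocking liver-stage development by luciferase signal.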"}, "Plasmodium falciparum [5]": {"tested_on": "Plasmodium falciparum", "assay": "Antiplasmodial activity against Plasmodium falciparum mature stage V gametocyte assessed as inhibition of male gametocyte formation by luciferase reporter assay", "format": "functional, organism-based"}, "Plasmodium falciparum [6]": {"tested_on": "Plasmodium falciparum", "assay": "Antiplasmodial activity against Plasmodium falciparum mature stage V gametocyte assessed as inhibition of female gametocyte formation by luciferase reporter assay", "format": "functional, organism-based"}, "Plasmodium falciparum [7]": {"tested_on": "Plasmodium falciparum", "assay": "Antiplasmodial activity against chloroquine and pyrimethamine resistant Plasmodium falciparum K1 infected in human RBC assessed as parasite growth inhibition incubated for 72 hrs by SYBR Green dye based fluorescence assay", "format": "functional, organism-based", "conditions": "K1, Erythrocyte"}, "Plasmodium falciparum [8]": {"tested_on": "Plasmodium falciparum", "assay": "Antiplasmodial activity against chloroquine, atovaquone and pyrimethamine resistant Plasmodium falciparum TM90C2B infected in human RBC assessed as parasite growth inhibition incubated for 72 hrs by SYBR Green dye based fluorescence assay", "format": "functional, organism-based", "conditions": "Erythrocyte"}, "Plasmodium falciparum [9]": {"tested_on": "Plasmodium falciparum", "assay": "Antiplasmodial activity against piperaquine and pyrimethamine resistant Plasmodium falciparum RF12 infected in human RBC assessed as parasite growth inhibition incubated for 72 hrs by SYBR Green dye based fluorescence assay", "format": "functional, organism-based", "conditions": "RF12, Erythrocyte"}, "Plasmodium falciparum [10]": {"tested_on": "Plasmodium falciparum", "assay": "(§2) Antiplasmodial activity against chloroquine resistant Plasmodium falciparum Dd2-Dd2 mutant replaced with recombinant Dd2 sequence at endogenous pfcrt Dd2 locus infected in human RBC assessed as parasite growth inhibition incubated for 72 hrs by SYBR Green dye based fluorescence assay", "format": "functional, organism-based", "conditions": "Erythrocyte", "how_it_was_run": "(§3)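 Gene-edited Dd2 lines with the endogenous pfcrt locus replaced by zinc-finger nuclease editing. Concentration-response curves run with technical duplicates at each concentration; values are the average of two biological replicates, with std dev given where more replicates were collected.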"}, "Plasmodium falciparum [11]": {"tested_on": "Plasmodium falciparum", "assay": "as §2, with “chloroquine and piperaquine” for “chloroquine”, “Dd2-M343L” for “Dd2-Dd2”, “with endogenous pfcrt locus with the” for “with”, “sequence and the PPQ resistance-conferring M343L” for “sequence”", "format": "functional, organism-based", "conditions": "Erythrocyte", "how_it_was_run": "as §3"}, "Plasmodium falciparum [12]": {"tested_on": "Plasmodium falciparum", "assay": "Antiplasmodial activity against lab-derived KAF156 resistant Plasmodium falciparum Dd2-Pfcarl mutant infected in human RBC assessed as parasite growth inhibition incubated for 72 hrs by SYBR Green dye based fluorescence assay", "format": "functional, organism-based", "conditions": "Erythrocyte"}, "Plasmodium falciparum [13]": {"tested_on": "Plasmodium falciparum", "assay": "Antiplasmodial activity against lab-derived ELQ300 resistant Plasmodium falciparum Dd2-PfCytB mutant infected in human RBC assessed as parasite growth inhibition incubated for 72 hrs by SYBR Green dye based fluorescence assay", "format": "functional, organism-based", "conditions": "Erythrocyte"}, "Hemozoin": {"tested_on": "Hemozoin", "assay": "Inhibition of Beta-hematin assessed as bis-pyridyl-Fe(III)PPIX complex formation incubated for 5 hrs by NP40 detergent-mediated colorimetric assay"}, "[14]": {"assay": "Inhibition of hemozoin formation in sorbitol-synchronized early ring stage plasmodium falciparum NF54 trophozoites assessed as fold increase in free heme-Fe level at 3 times EC50 incubated for 32 hrs by flow cytometry analysis", "format": "functional", "how_it_was_run": "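Trophozoites were saponin-released (0.05%), PBS-washed, counted by flow cytometry, then hypotonically lysed and sonicated. Heme was fractionated with HEPES, SDS, pyridine and NaOH and read as Fe(III)heme–pyridine absorbance against a heme standard curve (fg/cell). Three biological replicates; Student's t-test.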"}, "Plasmodium falciparum [15]": {"tested_on": "Plasmodium falciparum", "assay": "(§4) Antiplasmodial activity against Rac-N-(Pyridin-3-yl(1-(o-tolyl)-1H-tetrazol-5-yl)methyl)-N-(3-(trifluoromethyl)benzyl)Cyclopropanamine resistant Plasmodium falciparum 3D7 clone A10 ring-stage parasite assessed as parasite growth inhibition incubated for 72 hrs by SYBR Green and MitoTracker Deep Red FM dye based flow cytometry", "format": "functional, organism-based", "how_it_was_run": "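Resistant clonal lines were tested as ring stages at 0.2% parasitemia and 1% hematocrit in RPMI-1640 with 0.5% Albumax. A 10-point 2-fold dilution series was run in duplicate with DMSO controls, final DMSO <0.5%, for 72 h. Survival was read by flow cytometry with SYBR Green as nuclear stain and MitoTracker Deep Red as vital dye. EC50 and EC90 were derived.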"}, "Plasmodium falciparum [16]": {"tested_on": "Plasmodium falciparum", "assay": "as §4, with “F1-B6” for “A10”", "format": "functional, organism-based", "how_it_was_run": "(§5)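 Clonal 3D7-A10 lines recovered after single-step selection; ring stages at 0.2% parasitemia, 1% hematocrit in RPMI-1640 with 0.5% Albumax. 72 h exposure to a 10-point 2-fold dilution series in duplicate with DMSO controls, final DMSO <0.5%. Survival read by flow cytometry, SYBR Green as nuclear stain and MitoTracker Deep Red FM as vital dye. EC₅₀ and EC₉₀ reported with fold shift relative to parental 3D7-A10.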"}, "Plasmodium falciparum [17]": {"tested_on": "Plasmodium falciparum", "assay": "as §4, with “F1-C1” for “A10”", "format": "functional, organism-based", "how_it_was_run": "as §5"}, "Plasmodium falciparum [18]": {"tested_on": "Plasmodium falciparum", "assay": "as §4, with “F1-E4” for “A10”", "format": "functional, organism-based", "how_it_was_run": "as §5"}, "Plasmodium falciparum [19]": {"tested_on": "Plasmodium falciparum", "assay": "as §4, with “F2-H12” for “A10”", "format": "functional, organism-based", "how_it_was_run": "as §5"}}, "data": [{"compound": "Cc1ccccc1-n1nnnc1C(c1cccnc1)N(Cc1cccc(C(F)(F)F)c1)C1CC1", "note": "(racemic)", "values": [{"measurement": "EC50", "setting": "Plasmodium falciparum [1]", "value": 380, "unit": "nM"}, {"measurement": "EC50", "setting": "Plasmodium falciparum [2]", "value": 540, "unit": "nM"}, {"measurement": "solubility kinetic", "setting": "[3]", "value": 12, "unit": "µg/mL"}, {"measurement": "solubility kinetic", "setting": "[4]", "value": 1.5, "unit": "µg/mL"}, {"measurement": "EC50", "setting": "Plasmodium berghei", "value": 7300, "unit": "nM"}, {"measurement": "EC50", "setting": "Plasmodium falciparum [5]", "value": "> 25000", "unit": "nM"}, {"measurement": "EC50", "setting": "Plasmodium falciparum [6]", "value": "> 25000", "unit": "nM"}, {"measurement": "EC50", "setting": "Plasmodium falciparum [7]", "value": 360, "unit": "nM"}, {"measurement": "EC50", "setting": "Plasmodium falciparum [8]", "value": 460, "unit": "nM"}, {"measurement": "EC50", "setting": "Plasmodium falciparum [9]", "value": 610, "unit": "nM"}, {"measurement": "EC50", "setting": "Plasmodium falciparum [10]", "value": 450, "unit": "nM"}, {"measurement": "EC50", "setting": "Plasmodium falciparum [11]", "value": 38000, "unit": "nM"}, {"measurement": "EC50", "setting": "Plasmodium falciparum [12]", "value": 650, "unit": "nM"}, {"measurement": "EC50", "setting": "Plasmodium falciparum [13]", "value": 850, "unit": "nM"}, {"measurement": "IC50", "setting": "Hemozoin", "value": 76000, "unit": "nM"}, {"measurement": "fold change (FC)", "setting": "[14]", "value": 6}, {"measurement": "EC50", "setting": "Plasmodium falciparum [15]; 3D7 clone A10, 72 h", "value": 300, "unit": "nM"}, {"measurement": "EC90", "setting": "Plasmodium falciparum [15]; 3D7 clone A10, time 72 hrs", "value": 590, "unit": "nM"}, {"measurement": "EC50", "setting": "Plasmodium falciparum [16]; 3D7 clone F1-B6, 72 h", "value": 550, "unit": "nM"}, {"measurement": "EC90", "setting": "Plasmodium falciparum [16]; 3D7 clone F1-B6, time 72 hrs", "value": 1100, "unit": "nM"}, {"measurement": "EC50", "setting": "Plasmodium falciparum [17]; 3D7 clone F1-C1, 72 h", "value": 540, "unit": "nM"}, {"measurement": "EC90", "setting": "Plasmodium falciparum [17]; 3D7 clone F1-C1, time 72 hrs", "value": 1000, "unit": "nM"}, {"measurement": "EC50", "setting": "Plasmodium falciparum [18]; 3D7 clone F1-E4, 72 h", "value": 740, "unit": "nM"}, {"measurement": "EC90", "setting": "Plasmodium falciparum [18]; 3D7 clone F1-E4, time 72 hrs", "value": 1500, "unit": "nM"}, {"measurement": "EC50", "setting": "Plasmodium falciparum [19]; 3D7 clone F2-H12, 72 h", "value": 640, "unit": "nM"}, {"measurement": "EC90", "setting": "Plasmodium falciparum [19]; 3D7 clone F2-H12, time 72 hrs", "value": 1300, "unit": "nM"}]}]}
